From ChEMBL document CHEMBL1142131, “Effect of anaerobic growth on quinolone lethality with Escherichia coli” (2007)
Converted amounts (≈) assume the structure as drawn. The source made the active and inactive calls. The calls are words filed in the database; no cut-off is given here.

Tests used:
[1] = test system: Escherichia coli; assay: Bactericidal activity against Escherichia coli DM4100 in the presence of chloramphenicol; type: functional, organism-based
How it was run: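 Aerobically growing mid-log cells at 37°C received chloramphenicol to 20 µg/ml 10 min before the quinolone. Treatment ran 2 h. Cells were diluted in ice-cold LB and plated aerobically on drug-free LB agar overnight at 37°C. Survival is CFU relative to CFU at quinolone addition. Replicate experiments were run.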

[2] = test system: Escherichia coli; assay: Bacteriostatic activity against Escherichia coli DM4100 in aerobic condition; type: functional
How it was run: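 MIC from 10^4 to 10^5 cells/ml in liquid medium with serial twofold quinolone dilutions. Incubated at 37°C with shaking, 2-ml cultures, aerobic.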

[3] = test system: Escherichia coli; assay: Bactericidal activity in Escherichia coli KD1373 containing parC resistance mutation in presence of chloramphenicol; type: functional, organism-based
How it was run: (§1)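 Mid-log cells grown aerobically at 37°C in liquid medium, split into 2-ml portions and given quinolone for 2 h with shaking in air. Chloramphenicol 20 µg/ml was added 10 min before quinolone for the chloramphenicol arm. Cells were diluted in ice-cold LB and plated on drug-free LB agar overnight at 37°C aerobically. Read-out is CFU relative to CFU at time of quinolone addition.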

[4] = test system: Escherichia coli; assay: Bactericidal activity in Escherichia coli KD2329 with gyrA-par C resistant mutation; type: functional, organism-based; how it was run: as §1
[5] = test system: Escherichia coli; assay: Bactericidal activity against Escherichia coli DM4100 in aerobic condition; type: functional, organism-based; how it was run: as §1
[6] = test system: Escherichia coli; assay: Bacteriostatic activity against Escherichia coli DM4100 in anaerobic condition; type: functional
How it was run: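 MIC from 10^4 to 10^5 cells/ml in liquid medium with serial twofold quinolone dilutions. Incubated at 37°C in sealed tubes after 20 min flushing with anaerobic gas (85% N2, 10% H2, 5% CO2).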

[7] = test system: Escherichia coli; assay: Bactericidal activity against Escherichia coli DM4100 in anaerobic condition; type: functional, organism-based
How it was run: (§2)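 Mid-log aerobic cultures at 37°C were split into 2-ml portions in sealed tubes flushed with anaerobic gas (85% N2, 10% H2, 5% CO2). After 20 min, anaerobic quinolone solution was added and incubation continued 2 h under gas flow. Cells were diluted in ice-cold LB, plated aerobically on drug-free LB agar overnight at 37°C. Survival is CFU relative to CFU at drug addition.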

[8] = test system: Escherichia coli; assay: Bactericidal activity in Escherichia coli KD1373 containing parC resistance mutation in anaerobic condition; type: functional, organism-based; how it was run: as §2
[9] = test system: Escherichia coli; assay: Bactericidal activity in Escherichia coli KD1373 containing parC resistance mutation in aerobic condition; type: functional, organism-based; how it was run: as §1
[10] = test system: Escherichia coli; assay: Bactericidal activity against Escherichia coli DM4100 in saline; type: functional, organism-based
[11] = test system: Escherichia coli; assay: Chromosome fragmentation in Escherichia coli DM4100 assessed as reduced lysate viscosity at 50 ug/ml after 2 hrs in aerobic condition; type: functional, organism-based
How it was run: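 Exponential aerobic cells were treated 2 h with drug, then gently lysed with lysozyme and nonionic detergents at 20°C for 2–3 min. Lysate twofold dilutions received pancreatic RNase 20 µg/ml, were heated at 80°C for 2 min, chilled on ice and brought to 20°C. Viscosity was measured by capillary viscometry.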

[12] = test system: Escherichia coli; assay: Bactericidal activity in Escherichia coli KD2329 containing gyrA-parC mutation; type: functional, organism-based; how it was run: as §1
[13] = test system: Escherichia coli; assay: Bactericidal activity in Escherichia coli KD1373 containing parC mutation in anerobic condition; type: functional, organism-based; how it was run: as §2
[14] = test system: Escherichia coli; assay: Bactericidal activity in Escherichia coli KD2750 containing gyrA resistant mutation in anerobic condition; type: functional, organism-based; how it was run: as §2

SMILES | Activity [1] | MIC [2] [µg/mL] | Activity [3] | Activity [4] | Activity [5] | MIC [6] [µg/mL] | Activity [7] | Activity [8] | Activity [9] | Activity [10] | Activity [11] | Activity [12] | Activity [13] | Activity [14]
CCN1CCN(c2c(F)cc3c(=O)c(C(=O)O)cn(C4CC4)c3c2OC)CC1 | Active | 0.08 (≈ 0.205 µM) | Active | inactive | Active | 0.08 (≈ 0.205 µM) | Active | Active | Active |  |  |  |  | 
O=C(O)c1cn(C2CC2)c2cc(N3CCNCC3)c(F)cc2c1=O | Active |  |  |  | Active |  | Active |  |  | Active |  |  |  | 
CCn1cc(C(=O)O)c(=O)c2ccc(C)nc21 [NALIDIXIC ACID] | inactive | 5 (≈ 21.5 µM) |  |  | Active | 5 (≈ 21.5 µM) | inactive |  |  | inactive | Active |  |  | 
CCn1cc(C(=O)O)c(=O)c2cc(F)c(N3CCNCC3)cc21 [NORFLOXACIN] | inactive | 0.075 (≈ 0.235 µM) |  |  | Active | 0.075 (≈ 0.235 µM) | Active |  |  | Active |  | inactive | Active | Active
